From ChEMBL document CHEMBL4364311, “Variations on a scaffold - Novel GABAA receptor modulators” (Eur J Med Chem, 2019)
Calls of active or inactive are those of the source. The calls are words filed in the database; no cut-off is given here.

Assays:
[1] = target: T1, Gamma-aminobutyric acid receptor subunit alpha-1/beta-3 (Rattus norvegicus) (UniProt P62813+P63079); experiment: (§1) Positive allosteric modulator activity at rat alpha1beta3 GABA-A receptor expressed in Xenopus laevis oocytes assessed as increase in GABA-induced chloride current at 10 uM co-applied with GABA at concentration of EC3-5 at -60 mV holding potential by two-microelectrode voltage clamp method relative to control; format: cell-based
How it was run: (§2)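 α1 and β3 RNA mixed 1:1 (final 56 ng/μl); collagenase-defolliculated stage 5–6 Xenopus oocytes injected with 2.8 ng mRNA, kept 2–3 days at 18 °C. Two-electrode clamp at −60 mV, room temperature, electrodes 1–3 MΩ with 2 M KCl, NDE perfusion 6 mL/min. GABA titrated to 3–5% of maximal current, co-applied with compound (0.1% DMSO final) until peak response.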

[2] = target: T1, Gamma-aminobutyric acid receptor subunit alpha-1/beta-3 (Rattus norvegicus); experiment: as §1, with “30” for “10”; format: cell-based; how it was run: as §2
[3] = Solubility of the compound in MeOH; format: physicochemical
[4] = Solubility of the compound at 30 uM in NDE medium containing 0.1% DMSO; format: physicochemical
[5] = Solubility of the compound in DMSO; format: physicochemical
[6] = target: T1, Gamma-aminobutyric acid receptor subunit alpha-1/beta-3 (Rattus norvegicus); experiment: as §1, with “1 to 30” for “10”; format: cell-based; how it was run: as §2

Row | Efficacy [1] | Activity [2] | solubility [3] | solubility [4] | Efficacy [2] | solubility [5] | Activity [6] | Compound
1 | 1120% | – | – | – | – | – | – | COc1ccc(-n2nc3c4cc(OC)ccc4[nH]cc-3c2=O)cc1
2 | – | inactive | – | – | – | – | – | CCOC(=O)c1[nH]c2ccccc2c1/N=N/c1ccc(OC)cc1
3 | – | – | Soluble | Soluble | 3000% | Soluble | Active | O=C(O)c1[nH]c2ccc(Cl)cc2c1/N=N/c1ccc(Br)cc1
4 | 719% | – | – | – | – | – | – | COc1ccc2[nH]cc3c(=O)n(-c4ccc(C)cc4)nc-3c2c1
5 | 1060% | – | – | – | – | – | – | COc1ccc(-n2nc3c4cc(Cl)ccc4[nH]cc-3c2=O)cc1
6 | – | inactive | – | – | – | – | – | CCOC(=O)c1[nH]c2ccc(Cl)cc2c1/N=N/c1ccc(OC)cc1
7 | 196% | – | Soluble | Soluble | 300% | Soluble | – | COc1ccc(/N=N/c2c(C(=O)O)[nH]c3ccc(OC)cc23)cc1
8 | 919% | – | Soluble | Soluble | 2000% | Soluble | Active | COc1ccc(/N=N/c2c(C(=O)O)[nH]c3ccc(Cl)cc23)cc1
9 | – | – | Soluble | Soluble | 830% | Soluble | Active | COc1ccc2[nH]c(C(=O)O)c(/N=N/c3ccc(Br)cc3)c2c1
10 | 372% | – | – | – | – | – | – | Cc1ccc(-n2nc3c4cc(Cl)ccc4[nH]cc-3c2=O)cc1
11 | 167% | – | Soluble | Soluble | 400% | Soluble | Active | COc1ccc2[nH]c(C(=O)O)c(/N=N/c3ccc(C)cc3)c2c1
12 | – | – | Soluble | Soluble | 200% | Soluble | – | COc1ccc(/N=N/c2c(C(=O)O)[nH]c3ccccc23)cc1
13 | 707% | – | Soluble | Soluble | 1800% | Soluble | Active | Cc1ccc(/N=N/c2c(C(=O)O)[nH]c3ccc(Cl)cc23)cc1
